Measured values: ChEMBL document CHEMBL3414473
One block for each compound: values may come before it. The source made the active and inactive calls. The calls are words filed in the database; no cut-off is given here.

Legend:
[1] = biological target: RAC-alpha serine/threonine-protein kinase (Homo sapiens, UniProt P31749); experiment: Binding affinity to GST-tagged PH domain of AKT (unknown origin) by surface Plasmon resonance spectroscopy
Method in brief: (§1)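 SPR: GST-tagged PH domain fusion protein immobilized on CM5 chip by amine coupling to about 17000 RU. Analyte injected at 1–20 µM at 30 µL/min; DMSO in samples and running buffer ≤1% (v/v). Kd obtained from sensorgram fitting.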

LNCaP [2] = experiment: Antiproliferative activity against human LNCAP cells assessed as suppression of cell viability after 24 hrs by MTT assay; type: functional, cell-based
Method in brief: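 LNCaP cells seeded at 5000/well on poly-L-lysine-coated plates in 10% FBS; 24 h later exposed to agents in serum-free medium for 24 h. Viability expressed as percent of vehicle control; IC50 derived.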

PrEC = experiment: Antiproliferative activity against human PrEC cells assessed as suppression of cell viability after 24 hrs by MTT assay in serum free medium; type: cell-based
PC-3 [3] = experiment: Antiproliferative activity against human PTEN-negative PC3 cells assessed as suppression of cell viability after 24 hrs by MTT assay in serum free medium; type: functional, cell-based
LNCaP [4] = experiment: Induction of PHLPP1 localization to human LNCAP cell membrane at 5 uM after 24 hrs by immunofluorescence staining analysis; type: functional, cell-based
Method in brief: (§2)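 LNCaP cells on poly-L-lysine-coated surfaces, treated in serum-free medium for 24 h. Fixed in 4% formaldehyde, permeabilized with 0.1% Triton X-100, blocked in 1% FBS, primary antibody (1:300) overnight, then Alexa Fluor secondary 2 h; DAPI nuclei; confocal imaging with cross-sectional fluorescence intensity analysis.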

Scaffold protein ILK = biological target: T1, Scaffold protein ILK (Homo sapiens, UniProt Q13418); experiment: Binding affinity to GST-tagged PH domain of ILK (unknown origin) by surface Plasmon resonance spectroscopy; method in brief: as §1
T1 sequence (Q13418 whole entry): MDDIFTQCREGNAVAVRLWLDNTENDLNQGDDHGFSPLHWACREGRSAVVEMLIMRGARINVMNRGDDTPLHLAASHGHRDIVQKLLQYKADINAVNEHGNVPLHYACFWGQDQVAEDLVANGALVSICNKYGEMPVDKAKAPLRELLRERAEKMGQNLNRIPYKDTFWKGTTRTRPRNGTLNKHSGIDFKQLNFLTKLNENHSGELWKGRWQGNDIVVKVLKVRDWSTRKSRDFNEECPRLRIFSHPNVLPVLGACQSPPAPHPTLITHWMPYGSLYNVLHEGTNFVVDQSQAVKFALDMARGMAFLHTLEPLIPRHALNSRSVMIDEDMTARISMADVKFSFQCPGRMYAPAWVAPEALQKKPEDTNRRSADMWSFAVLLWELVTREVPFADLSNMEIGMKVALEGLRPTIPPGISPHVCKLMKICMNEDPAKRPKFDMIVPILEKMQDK

[5] = biological target: T2, PH domain leucine-rich repeat-containing protein phosphatase 1 (Homo sapiens, UniProt O60346); experiment: Inhibition of PHLPP1-mediated reduction in phosphorylation of Akt at Ser473 in human LNCAP cells after 24 hrs by Western blot analysis; type: cell-based
T2 sequence (O60346 whole entry, the tested form may be a part): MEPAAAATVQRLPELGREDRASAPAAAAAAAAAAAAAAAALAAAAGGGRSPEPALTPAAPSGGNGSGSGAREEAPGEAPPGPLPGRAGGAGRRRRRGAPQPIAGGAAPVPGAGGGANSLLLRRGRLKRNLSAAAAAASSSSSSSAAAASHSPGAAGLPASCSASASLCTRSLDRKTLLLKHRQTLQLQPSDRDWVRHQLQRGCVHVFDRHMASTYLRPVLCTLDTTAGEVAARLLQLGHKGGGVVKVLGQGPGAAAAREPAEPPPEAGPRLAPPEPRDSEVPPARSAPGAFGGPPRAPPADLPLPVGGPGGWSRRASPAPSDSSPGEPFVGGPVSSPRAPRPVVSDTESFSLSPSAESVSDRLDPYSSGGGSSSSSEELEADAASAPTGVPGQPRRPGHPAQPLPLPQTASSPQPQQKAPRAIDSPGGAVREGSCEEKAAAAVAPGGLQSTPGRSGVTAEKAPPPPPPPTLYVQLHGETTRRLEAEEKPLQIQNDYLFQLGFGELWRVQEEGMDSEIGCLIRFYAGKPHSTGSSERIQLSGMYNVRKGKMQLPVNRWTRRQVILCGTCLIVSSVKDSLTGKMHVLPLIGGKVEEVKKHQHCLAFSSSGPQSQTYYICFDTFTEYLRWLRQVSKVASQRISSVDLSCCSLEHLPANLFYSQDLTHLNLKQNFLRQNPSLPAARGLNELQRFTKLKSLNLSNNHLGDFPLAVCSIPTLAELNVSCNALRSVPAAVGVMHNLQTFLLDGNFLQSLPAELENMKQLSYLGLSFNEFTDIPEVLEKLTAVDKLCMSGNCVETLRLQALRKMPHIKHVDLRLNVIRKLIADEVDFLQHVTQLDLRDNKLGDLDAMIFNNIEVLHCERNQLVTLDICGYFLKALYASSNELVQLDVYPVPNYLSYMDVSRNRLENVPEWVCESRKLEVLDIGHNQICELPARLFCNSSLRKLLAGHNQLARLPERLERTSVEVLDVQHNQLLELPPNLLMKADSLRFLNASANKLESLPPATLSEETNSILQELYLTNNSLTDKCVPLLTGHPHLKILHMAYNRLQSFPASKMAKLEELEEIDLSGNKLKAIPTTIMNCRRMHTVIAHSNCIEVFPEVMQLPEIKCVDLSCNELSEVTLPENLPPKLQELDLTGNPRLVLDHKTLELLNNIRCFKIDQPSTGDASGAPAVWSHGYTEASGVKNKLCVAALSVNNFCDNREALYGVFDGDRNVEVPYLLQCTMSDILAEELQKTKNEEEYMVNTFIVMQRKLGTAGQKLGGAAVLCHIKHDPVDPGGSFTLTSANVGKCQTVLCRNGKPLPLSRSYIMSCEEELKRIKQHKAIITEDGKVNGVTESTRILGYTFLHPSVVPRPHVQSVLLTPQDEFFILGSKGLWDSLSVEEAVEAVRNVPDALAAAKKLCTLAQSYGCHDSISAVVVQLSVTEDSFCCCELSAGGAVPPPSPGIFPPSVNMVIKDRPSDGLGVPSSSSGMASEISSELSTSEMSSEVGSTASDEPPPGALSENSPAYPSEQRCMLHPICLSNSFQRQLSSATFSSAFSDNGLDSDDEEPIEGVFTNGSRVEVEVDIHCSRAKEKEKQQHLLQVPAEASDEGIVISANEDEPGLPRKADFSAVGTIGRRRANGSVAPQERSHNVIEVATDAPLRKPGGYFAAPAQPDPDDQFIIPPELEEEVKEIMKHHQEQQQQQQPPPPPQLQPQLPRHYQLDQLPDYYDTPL
Method in brief: (§3)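 LNCaP or PC-3 cells treated at various concentrations for 24 h in serum-free medium. Lysed in SDS buffer (50 mM Tris pH 8, 10 mM EDTA, 1% SDS, protease inhibitors); equal protein run on SDS-PAGE and transferred to nitrocellulose. Primary antibodies 1:1000 overnight at 4 °C, HRP secondary 1:2000; detected by ECL.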

[6] = biological target: T2, PH domain leucine-rich repeat-containing protein phosphatase 1; experiment: Inhibition of PHLPP1-mediated reduction in phosphorylation of MDM2 in human LNCAP cells after 24 hrs by Western blot analysis; type: cell-based; method in brief: as §3
[7] = biological target: T3, 3-phosphoinositide-dependent protein kinase 1 (Homo sapiens, UniProt O15530); experiment: Binding affinity to GST-tagged PH domain of PDK1 (unknown origin) by surface Plasmon resonance spectroscopy; method in brief: as §1
T3 sequence (O15530 whole entry): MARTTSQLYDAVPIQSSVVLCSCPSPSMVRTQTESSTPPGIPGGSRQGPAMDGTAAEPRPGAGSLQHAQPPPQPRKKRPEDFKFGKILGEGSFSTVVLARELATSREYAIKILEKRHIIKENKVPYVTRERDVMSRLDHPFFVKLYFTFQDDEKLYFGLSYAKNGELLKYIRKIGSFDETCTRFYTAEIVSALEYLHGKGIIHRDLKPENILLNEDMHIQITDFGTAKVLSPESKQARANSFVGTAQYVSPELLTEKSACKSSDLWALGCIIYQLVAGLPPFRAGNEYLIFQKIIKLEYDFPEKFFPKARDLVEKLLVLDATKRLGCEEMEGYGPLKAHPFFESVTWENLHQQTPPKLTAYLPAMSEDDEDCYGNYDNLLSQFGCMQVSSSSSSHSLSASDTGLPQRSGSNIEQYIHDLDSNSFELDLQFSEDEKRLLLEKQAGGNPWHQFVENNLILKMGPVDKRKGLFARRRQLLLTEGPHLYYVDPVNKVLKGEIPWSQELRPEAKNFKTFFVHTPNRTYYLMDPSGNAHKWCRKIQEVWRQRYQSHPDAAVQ

[8] = biological target: T2, PH domain leucine-rich repeat-containing protein phosphatase 1; experiment: Inhibition of PHLPP1-mediated reduction in phosphorylation of Akt at Thr308 in human LNCAP cells after 24 hrs by Western blot analysis; type: cell-based; method in brief: as §3
[9] = biological target: T2, PH domain leucine-rich repeat-containing protein phosphatase 1; experiment: Inhibition of PHLPP1-mediated reduction in phosphorylation of IKK in human PC3 cells after 24 hrs by Western blot analysis; type: cell-based; details: PC-3; method in brief: as §3
[10] = biological target: T2, PH domain leucine-rich repeat-containing protein phosphatase 1; experiment: Inhibition of PHLPP1-mediated reduction in phosphorylation of MDM2 in human PC3 cells after 24 hrs by Western blot analysis; type: cell-based; details: PC-3; method in brief: as §3
[11] = biological target: T2, PH domain leucine-rich repeat-containing protein phosphatase 1; experiment: Binding affinity to GST-tagged PH domain of PHLPP1 (unknown origin) by surface Plasmon resonance spectroscopy; method in brief: as §1
LNCaP [12] = experiment: Induction of Akt localization to human LNCAP cell membrane at 5 uM after 24 hrs by immunofluorescence staining analysis; type: functional, cell-based; method in brief: as §2
[13] = biological target: T2, PH domain leucine-rich repeat-containing protein phosphatase 1; experiment: Inhibition of PHLPP1-mediated reduction in phosphorylation of Akt at Ser473 in human PC3 cells after 24 hrs by Western blot analysis; type: cell-based; details: PC-3; method in brief: as §3
[14] = biological target: T2, PH domain leucine-rich repeat-containing protein phosphatase 1; experiment: Inhibition of PHLPP1-mediated reduction in phosphorylation of IKK in human LNCAP cells after 24 hrs by Western blot analysis; type: cell-based; method in brief: as §3
[15] = biological target: T2, PH domain leucine-rich repeat-containing protein phosphatase 1; experiment: Inhibition of PHLPP1-mediated reduction in phosphorylation of Akt at Thr308 in human PC3 cells after 24 hrs by Western blot analysis; type: cell-based; details: PC-3; method in brief: as §3
LNCaP [16] = experiment: Induction of PHLPP1 localization to human LNCAP cell membrane at 10 uM after 24 hrs by immunofluorescence staining analysis; type: functional, cell-based; method in brief: as §2
LNCaP [17] = experiment: Induction of Akt localization to human LNCAP cell membrane at 10 uM after 24 hrs by immunofluorescence staining analysis; type: functional, cell-based; method in brief: as §2
PC-3 [18] = experiment: In vivo antitumor efficacy in human PC3 cells xenografted athymic nude mouse assessed as inhibition of tumor growth at 50 mg/kg, ip for 21 days relative to vehicle treated control; type: functional, organism-based; parameters: dose 50 mg/kg
Method in brief: (§4)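 Athymic nude mice given PC-3 cells sc (1 × 10⁶ per mouse); at about 50 mm³, randomized (n = 7) and dosed once daily for 21 days either ip at 50 mg/kg (vehicle saline/PEG400/DMSO/Tween 80, 65:20:10:5) or by oral gavage at 100 mg/kg (vehicle 0.5% methylcellulose/0.1% Tween 80 in water). Tumor volume measured weekly by calipers (width² × length × 0.52); phospho-proteins checked by Western blotting of tumor lysates.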

PC-3 [19] = experiment: In vivo antitumor efficacy in human PC3 cells xenografted athymic nude mouse assessed as decrease in phosphorylation of Akt at Thr308 in tumor at 100 mg/kg, po for 21 days relative to vehicle treated control; type: functional, organism-based; parameters: dose 100 mg/kg; method in brief: as §4
PC-3 [20] = experiment: In vivo antitumor efficacy in human PC3 cells xenografted athymic nude mouse assessed as inhibition of tumor growth at 100 mg/kg, po for 21 days relative to vehicle treated control; type: functional, organism-based; parameters: dose 100 mg/kg; method in brief: as §4
PC-3 [21] = experiment: In vivo antitumor efficacy in human PC3 cells xenografted athymic nude mouse assessed as decrease in phosphorylation of Akt at Ser473 in tumor at 100 mg/kg, po for 21 days relative to vehicle treated control; type: functional, organism-based; parameters: dose 100 mg/kg; method in brief: as §4
PC-3 [22] = experiment: In vivo antitumor efficacy in human PC3 cells xenografted athymic nude mouse assessed as decrease in phosphorylation of IKK in tumor at 100 mg/kg, po for 21 days relative to vehicle treated control; type: functional, organism-based; parameters: dose 100 mg/kg; method in brief: as §4
PC-3 [23] = experiment: In vivo antitumor efficacy in human PC3 cells xenografted athymic nude mouse assessed as decrease in phosphorylation of MDM2 in tumor at 100 mg/kg, po for 21 days relative to vehicle treated control; type: functional, organism-based; parameters: dose 100 mg/kg; method in brief: as §4
LNCaP [24] = experiment: Induction of Akt-PHLPP1 complex to human LNCAP cell membrane after 24 hrs by immunofluorescence staining analysis; type: functional, cell-based

Chain of RAC-alpha serine/threonine-protein kinase (P31749 whole entry, the tested form may be a part): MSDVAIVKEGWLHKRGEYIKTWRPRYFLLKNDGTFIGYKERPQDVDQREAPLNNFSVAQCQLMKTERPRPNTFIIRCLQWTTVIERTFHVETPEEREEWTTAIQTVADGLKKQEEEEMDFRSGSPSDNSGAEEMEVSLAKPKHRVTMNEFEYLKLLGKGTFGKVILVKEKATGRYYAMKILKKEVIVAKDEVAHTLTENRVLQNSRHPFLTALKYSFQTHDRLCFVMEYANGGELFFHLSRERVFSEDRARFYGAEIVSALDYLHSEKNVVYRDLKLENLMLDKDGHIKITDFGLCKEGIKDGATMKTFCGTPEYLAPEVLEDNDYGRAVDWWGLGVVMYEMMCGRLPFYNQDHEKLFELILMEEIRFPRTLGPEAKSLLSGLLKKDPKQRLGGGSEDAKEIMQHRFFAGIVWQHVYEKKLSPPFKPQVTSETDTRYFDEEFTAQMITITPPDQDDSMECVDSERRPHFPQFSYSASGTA

Kd [1]: 0.35 µM
IC50 (LNCaP [2]): 10 µM
SMILES: CC(C)CCCC1(C)CCc2cc(O)ccc2O1 (centres undefined)

Kd [1]: 0.52 µM
SMILES: Cc1c(O)cc2c(c1C)OC(C)(CCCC(C)C)CC2 (racemic)

Kd [1]: 0.41 µM
IC50 (LNCaP [2]): 7.5 µM
SMILES: Cc1cc(O)cc2c1OC(C)(CCCC(C)C)CC2 (centres undefined)

Kd [1]: 1.18 µM
IC50 (LNCaP [2]): 27 µM
SMILES: CC(C)CCCC1(C)CCc2cc(O)cc(O)c2O1 (centres undefined)

Kd [1]: 0.34 µM
IC50 (LNCaP [2]): 9 µM
SMILES: CC(C)CCCC1(C)CCc2cc(O)cc(F)c2O1 (centres undefined)

Kd [1]: 0.98 µM
IC50 (LNCaP [2]): 23 µM
SMILES: CC(C)CCCC1(C)CCc2ccc(O)c(O)c2O1 (centres undefined)

inhibition [5]: inactive
Kd [1]: 0.35 µM
IC50 (LNCaP [2]): 20 µM
inhibition [13]: inactive
SMILES: CC(C)CCCC1(C)CCc2cc(S(N)(=O)=O)cc(F)c2O1 (centres undefined)
Activity (LNCaP [16]): inactive
Activity (LNCaP [17]): inactive

Kd [1]: 1.88 µM
IC50 (LNCaP [2]): 26 µM
SMILES: COc1cc(O)cc2c1OC(C)(CCCC(C)C)CC2 (centres undefined)

Kd [1]: 0.45 µM
IC50 (LNCaP [2]): 8 µM
SMILES: CC(C)CCCC1(C)CCc2cc(O)cc(C(F)(F)F)c2O1 (centres undefined)

Kd [1]: 0.39 µM
IC50 (LNCaP [2]): 8 µM
SMILES: CC(C)CCCC1(C)CCc2cc(O)cc(Br)c2O1 (centres undefined)

inhibition [5]: Dose-dependent effect
inhibition [6]: Dose-dependent effect
inhibition [8]: inactive
inhibition [9]: Dose-dependent effect
inhibition [10]: Dose-dependent effect
inhibition [13]: Dose-dependent effect
inhibition [14]: Dose-dependent effect
inhibition [15]: inactive
SMILES: Cc1c(O)cc2c(c1C)O[C@](C)(CCCC(C)C)CC2
Activity (PC-3 [18]): Active
inhibition (PC-3 [19]): inactive
Activity (PrEC): Non-toxic
Activity (PC-3 [20]): inactive
Activity (PC-3 [21]): inactive
Activity (PC-3 [22]): inactive
Activity (LNCaP [16]): Active
Activity (PC-3 [23]): inactive
Activity (LNCaP [17]): Active
Activity (LNCaP [24]): Dose-dependent effect

The remaining lines, values behind:

SMILES: Cc1cc(O)cc2c1NC(C)(CCCC(C)C)CC2 (centres undefined)
Kd [1]: 0.03 µM
IC50 (LNCaP [2]): 10 µM

SMILES: Cc1cc(O)cc2c1OC(C)(CCCC(C)C)CC2=O (centres undefined)
Kd [1]: 0.32 µM
IC50 (LNCaP [2]): 18 µM

SMILES: CC(C)CCCC1(C)CC(=O)c2cc(O)ccc2O1 (centres undefined)
Kd [1]: 0.28 µM
IC50 (LNCaP [2]): > 30 µM

SMILES: COc1cc2c(c(C)c1C)OC(C)(CCCC(C)C)CC2 (centres undefined)
Kd [1]: 8.5 µM
IC50 (LNCaP [2]): > 30 µM
Activity (PrEC): Non-toxic
Activity (PC-3 [3]): inactive

SMILES: CC(C)CCCC1(C)CCc2cc(S(N)(=O)=O)cc(Br)c2O1 (centres undefined)
Activity (LNCaP [4]): Active
Kd (Scaffold protein ILK): 13.1 µM
inhibition [5]: Dose-dependent effect
inhibition [6]: Dose-dependent effect
Kd [1]: 0.22 µM
Kd [7]: 11.1 µM
inhibition [8]: inactive
inhibition [9]: Dose-dependent effect
IC50 (LNCaP [2]): 4.5 µM
inhibition [10]: Dose-dependent effect
Kd [11]: 0.69 µM
Activity (LNCaP [12]): Active
inhibition [13]: Dose-dependent effect
Activity (PrEC): Non-toxic
Activity (PC-3 [3]): Active
inhibition [14]: Dose-dependent effect
inhibition [15]: inactive

SMILES: CC(C)CCCC1(C)CCc2cc(N)ccc2O1 (centres undefined)
Kd [1]: 0.21 µM
IC50 (LNCaP [2]): > 30 µM

SMILES: CC(C)CCCC1(C)CCc2c(O)cccc2O1 (centres undefined)
Kd [1]: 0.34 µM
IC50 (LNCaP [2]): 11 µM

SMILES: Cc1c(O)cc2c(c1C)OC(C)(CCCC(C)C)CC2=O (centres undefined)
Kd [1]: 0.41 µM

SMILES: Cc1c(O)cc2c(c1C)O[C@](C)(CCC[C@H](C)CCC[C@H](C)CCCC(C)C)CC2 [GAMMA-TOCOPHEROL]
IC50 (LNCaP [2]): > 100 µM
